pIC50: −log10 of the molar value.
Experiments:
[1] = Therapeutic index, ratio of IC50 for human MCF10A cells to IC50 for human MCF7 cells; type: cell-based; conditions: MCF10A cells (normal) versus MCF7 cells (cancer), read-out: Ratio IC50
Procedure, shortened: (§1)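 Each cell line grown in DMEM with 10% FBS, 37 °C, 5% CO₂. Cells seeded and allowed 24 h, then drug added in medium (≤0.1% v/v DMSO). Medium and drug renewed at day 3, cells kept 3 more days. Sulforhodamine-B read at 492 nm. IC₅₀ taken from semilog dose-response curves by linear interpolation, triplicate wells, at least twice. Index = IC₅₀ normal line / IC₅₀ cancer line.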

[2] = Therapeutic index, ratio of IC50 for rat IEC-6 cells to IC50 for human HT-29 cells; type: cell-based; conditions: IEC-6 cells (normal) versus HT-29 cells (cancer), read-out: Ratio IC50; procedure, shortened: as §1
HT-29 = assay: Cytotoxicity against human HT-29 cells after 6 days by SRB colorimetric assay; type: functional, cell-based; conditions: HT-29, 144 h
MCF-10A = assay: Cytotoxicity against human MCF10A cells after 6 days by SRB colorimetric assay; type: cell-based; conditions: 144 h
[3] = Cytotoxicity against rat IEC-6 cells after 6 days by SRB colorimetric assay; type: cell-based; conditions: IEC-6, 144 h
MCF7 = assay: Induction of apoptosis in human MCF7 cells at IC50 after 48 hrs using annexin V-FITC staining by flow cytometry; type: functional

Structure (SMILES)	selectivity ratio [1]	selectivity ratio [2]	pIC50 (HT-29)	pIC50 (MCF-10A)	pIC50 [3]	Activity (MCF7) [%]
O=c1[nH]cc(F)c(=O)[nH]1 [FLUOROURACIL]	0.17	0.61	5.97	6.14	6.18	–
CC(=O)O[C@H]1C(=O)[C@@]2(C)[C@H]([C@H](OC(=O)c3ccccc3)[C@]3(O)C[C@H](OC(=O)[C@H](O)[C@@H](NC(=O)c4ccccc4)c4ccccc4)C(C)=C1C3(C)C)[C@]1(OC(C)=O)CO[C@@H]1C[C@@H]2O [PACLITAXEL]	–	–	–	–	–	43

Source: ChEMBL document CHEMBL1821604, “Anticancer activity and cDNA microarray studies of a (RS)-1,2,3,5-tetrahydro-4,1-benzoxazepine-3-yl]-6-chloro-9H-purine, and an acyclic (RS)-O,N-acetalic 6-chloro-7H-purine” (Eur J Med Chem, 2011)
